Data published in ChEMBL document CHEMBL1121626, “Quantitative structure-activity relationships for N-[N',N'-disubstituted-amino)acetyl]arylamines for local anesthetic activity and acute toxicity” (J Med Chem, 1980).
Activity calls are given as the source filed them. The rule behind the calls is not given here.

Assays:
[1] = Partition coefficient (logP); format: physicochemical; conditions: octanol/water
Summary of the method: (§1)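 Partition coefficients were measured by Brändström's titrimetric method at 25 °C in 1-octanol/water or cyclohexane/water. Amine hydrochloride in aqueous solution pre-saturated with the solvent was one-fifth neutralized with NaOH, then solvent was added. The pH was held at its original value by automatic alkali addition until equilibrium. Each value is the mean of eight determinations, reported with 95% confidence intervals.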

Oryctolagus cuniculus [2] = test: Anaesthetic activity measured as anaesthetic dose (AD) required to nullify the rabbit corneal reflex after 5 min; format: functional, Cornea
Summary of the method: (§2)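 Aqueous drug solution, 0.25 mL, applied to rabbit cornea for 1 min, then wiped off. 100 regular mechanical stimulations were given. The minimal active dose is the concentration that abolished the corneal reflex at 5 min. Testing was repeated until 10 concordant results were obtained, with experimental error no more than 10%.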

[3] = Compound was evaluated for the apparent partition coefficient at pH 7.4; format: physicochemical; conditions: octanol/water
Summary of the method: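 Apparent partition coefficient at pH 7.4 was calculated from the octanol/water log P and pKa using P = P'(1 + 10^(pKa − pH)).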

Oryctolagus cuniculus [4] = test: Compound was evaluated for anesthetic dose (pAD = log 1/AD; AD = anesthetic dose)
[5] = Intravenous lethal dose of the compound; format: ADME, organism-based; conditions: mouse, in vivo
Summary of the method: (§3)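 Mice, groups of 10 randomized animals; aqueous drug solution given intravenously at 0.2 mL/20 g body weight. Percentage dead scored 5 days after start of experiment; LD50 derived by the usual statistical method, reported with 95% confidence interval.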

Mus musculus [6] = test: Compound was evaluated for lethal dose (pLD50 = log1/LD50 in mol/kg.); format: toxicity, organism-based; conditions: in vivo; summary of the method: as §3
Mus musculus [7] = organism: Mus musculus; test: Antiarrhythmic activity (arrhythmy induced by HCCl3 in mice) measured as its effect on ventricular fibrillation; No effect; format: functional, organism-based; conditions: Heart
[8] = Partition coefficient (logP) (cyclohexane); format: physicochemical; conditions: cyclohexane/water; summary of the method: as §1
[9] = Dissociation constant was observed; format: physicochemical
Summary of the method: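 Values for water-insoluble compounds were obtained by extrapolation. Two values were derived indirectly from P = P'(1 + 10^(pKa − pH)), using P' measured at pH 12 and 7.34, or at pH 7.2 and 6.0.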

Mus musculus [10] = test: Delay of respiratory arrest was observed at 5 mg/kg ip in mice in antiarrhythmic assay; format: functional, Heart; conditions: route intraperitoneal
Mus musculus [11] = test: Delay of respiratory arrest was observed at 10 mg/kg ip in mice in antiarrhythmic assay; format: functional, Heart; conditions: route intraperitoneal
Oryctolagus cuniculus [12] = test: Anaesthetic activity measured as anaesthetic dose (AD) required to nullify the rabbit corneal reflex after 5 min;d = Irritant; format: functional, organism-based; conditions: Cornea; summary of the method: as §2

SMILES: Cl.O=C(CN1CCOCC1)NCc1ccccc1
- logP [1]: 0.672
- AD (Oryctolagus cuniculus [2]): 185 mM
- logD [3]: 0.67
- pAD (Oryctolagus cuniculus [4]): 0.73
- LD50 [5]: 1720 µmol/kg
- pLD50 (Mus musculus [6]): 2.77
- Activity (Mus musculus [7]): inactive
- logP [8]: -1.132
- pKa [9]: 4.98

SMILES: CCN(CC)CC(=O)NC1CC(c2ccccc2)c2ccccc21.Cl (stereo not given)
- logP [1]: 4.41
- AD (Oryctolagus cuniculus [2]): 55.8 mM
- pAD (Oryctolagus cuniculus [4]): 1.55
- LD50 [5]: 164 µmol/kg
- pLD50 (Mus musculus [6]): 3.78
- Activity (Mus musculus [7]): inactive
- logP [8]: 4.153

SMILES: CCCN(CCC)CC(=O)NC1c2ccccc2-c2ccccc21.Cl
- logP [1]: 4.61
- AD (Oryctolagus cuniculus [2]): 20.9 mM
- logD [3]: 4.37
- pAD (Oryctolagus cuniculus [4]): 1.68
- Activity (Mus musculus [7]): inactive
- logP [8]: 4.44
- pKa [9]: 7.28

SMILES: CCCCN(CCCC)CC(=O)NCc1ccccc1.Cl
- logP [1]: 4.16
- AD (Oryctolagus cuniculus [2]): 16 mM
- pAD (Oryctolagus cuniculus [4]): 1.8
- Increase (Mus musculus [10]): 33.2%
- LD50 [5]: 116 µmol/kg
- pLD50 (Mus musculus [6]): 3.93
- Activity (Mus musculus [7]): inactive
- logP [8]: 3.791

SMILES: CCN(CC)CC(=O)NC1CCc2ccccc21.Cl (stereo not given)
- logP [1]: 2.74
- AD (Oryctolagus cuniculus [2]): 27.9 mM
- logD [3]: 1.88
- pAD (Oryctolagus cuniculus [4]): 1.45
- LD50 [5]: 238 µmol/kg
- pLD50 (Mus musculus [6]): 3.62
- Activity (Mus musculus [7]): inactive
- logP [8]: 1.645
- pKa [9]: 8.19

SMILES: CCCN(CCC)CC(=O)NC1CCc2ccccc21.Cl (stereo not given)
- logP [1]: 3.79
- AD (Oryctolagus cuniculus [2]): 12.8 mM
- pAD (Oryctolagus cuniculus [4]): 1.89
- LD50 [5]: 145 µmol/kg
- pLD50 (Mus musculus [6]): 3.84
- Activity (Mus musculus [7]): inactive
- logP [8]: 3.277

SMILES: CCN(CC)CC(=O)NC1c2ccccc2-c2ccccc21.Cl
- logP [1]: 3.64
- AD (Oryctolagus cuniculus [2]): 15.1 mM
- logD [3]: 2.96
- pAD (Oryctolagus cuniculus [4]): 1.82
- LD50 [5]: 146 µmol/kg
- pLD50 (Mus musculus [6]): 3.83
- Activity (Mus musculus [7]): inactive
- logP [8]: 3.067
- pKa [9]: 7.98

SMILES: CCN(CC)CC(=O)NC(c1ccccc1)c1ccccc1.Cl
- Increase (Mus musculus [11]): 27.8%
- logP [1]: 3.74
- AD (Oryctolagus cuniculus [2]): 15 mM
- pAD (Oryctolagus cuniculus [4]): 1.82
- LD50 [5]: 212 µmol/kg
- pLD50 (Mus musculus [6]): 3.67
- Activity (Mus musculus [7]): inactive
- logP [8]: 3.2

SMILES: O=C(CN1CCCC1)NCc1ccccc1
- logP [1]: 1.69
- AD (Oryctolagus cuniculus [2]): 196 mM
- logD [3]: 0.769
- pAD (Oryctolagus cuniculus [4]): 0.71
- LD50 [5]: 361 µmol/kg
- pLD50 (Mus musculus [6]): 3.44
- Activity (Mus musculus [7]): inactive
- logP [8]: 0.156
- pKa [9]: 8.27

SMILES: CCCN(CCC)CC(=O)NCc1ccccc1.Cl
- logP [1]: 3.11
- AD (Oryctolagus cuniculus [2]): 17.5 mM
- pAD (Oryctolagus cuniculus [4]): 1.75
- LD50 [5]: 254 µmol/kg
- pLD50 (Mus musculus [6]): 3.59
- Activity (Mus musculus [7]): inactive
- logP [8]: 2.386

SMILES: CCN(CC)CC(=O)NC1c2ccccc2CCc2ccccc21.Cl
- logP [1]: 4.41
- AD (Oryctolagus cuniculus [2]): 20.9 mM
- pAD (Oryctolagus cuniculus [4]): 1.25
- LD50 [5]: 139 µmol/kg
- pLD50 (Mus musculus [6]): 3.86
- Activity (Mus musculus [7]): inactive
- logP [8]: 4.153

SMILES: CCN(CC)CCOC(=O)c1ccc(N)cc1.Cl [PROCAINE HYDROCHLORIDE]
- AD (Oryctolagus cuniculus [2]): 36.7 mM
- LD50 [5]: 169 µmol/kg
- Activity (Mus musculus [7]): inactive

SMILES: CCN(CC)CC(=O)NCc1ccccc1-c1ccccc1.Cl
- logP [1]: 3.74
- AD (Oryctolagus cuniculus [2]): 34.5 mM
- pAD (Oryctolagus cuniculus [4]): 1.82
- Increase (Mus musculus [10]): 20.5%
- LD50 [5]: 128 µmol/kg
- pLD50 (Mus musculus [6]): 3.89
- Activity (Mus musculus [7]): inactive
- logP [8]: 3.2

SMILES: CCN(CC)CC(=O)NCc1ccccc1.Cl
- Increase (Mus musculus [11]): 25%
- logP [1]: 2.14
- AD (Oryctolagus cuniculus [2]): 117 mM
- logD [3]: 1.39
- pAD (Oryctolagus cuniculus [4]): 0.93
- LD50 [5]: 376 µmol/kg
- pLD50 (Mus musculus [6]): 3.42
- Activity (Mus musculus [7]): inactive
- logP [8]: 1.02
- pKa [9]: 8.07

SMILES: CCCCCN(CCCCC)CC(=O)NCc1ccccc1.Cl
- logP [1]: 5.19
- AD (Oryctolagus cuniculus [2]): 29.3 mM
- pAD (Oryctolagus cuniculus [4]): 1.53
- Activity (Mus musculus [7]): inactive
- logP [8]: 5.259

SMILES: CN(C)CC(=O)NCc1ccccc1.Cl
- logP [1]: 1.11
- logD [3]: 0.681
- LD50 [5]: 735 µmol/kg
- pLD50 (Mus musculus [6]): 3.13
- AD (Oryctolagus cuniculus [12]): Irritant
- Activity (Mus musculus [7]): inactive
- logP [8]: -0.453
- pKa [9]: 7.62

SMILES: Cl.O=C(CN1CCCCC1)NCc1ccccc1
- logP [1]: 2.27
- AD (Oryctolagus cuniculus [2]): 186 mM
- logD [3]: 1.78
- pAD (Oryctolagus cuniculus [4]): 0.73
- LD50 [5]: 245 µmol/kg
- pLD50 (Mus musculus [6]): 3.61
- Activity (Mus musculus [7]): inactive
- logP [8]: 1.198
- pKa [9]: 7.71
